According to ChEMBL document CHEMBL4680077, “Differentiation of skeletal osteogenic progenitor cells to osteoblasts with 3,4-diarylbenzopyran based amide derivatives: Novel osteogenic agents” (Eur J Med Chem, 2016):
Activity calls are given as the source filed them. The rule behind the calls is not given here.

Tests used:
[1] = Acute toxicity in Swiss albino mouse assessed as malondialdehyde level at 50 mg/kg, po measured after 7 days (reference value: 0.14 +/- 0.01 nM/mg); type: organism-based; details: in vivo, 168 h, time 7 day
[2] = Acute toxicity in Swiss albino mouse assessed as haemoglobin level at 5 mg/kg, po measured after 7 days (reference value: 10.86 +/- 0.87 g/dL); type: organism-based; details: in vivo, 168 h, time 7 day
[3] = Acute toxicity in Swiss albino mouse assessed as reduced GSH level at 50 mg/kg, po measured after 7 days (reference value: 18.20 +/- 1.56 ug/mg of protein); type: organism-based; details: in vivo, 168 h, time 7 day
[4] = AUC (0 to 24 hrs) in Sprague-Dawley rat at 1 mg/kg, iv measured upto 24 hrs by LC-MS/MS analysis; type: ADME, organism-based; design: route intravenous, dose 1 mg/kg, time <=24; details: in vivo
Summary of the method: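 Female Sprague-Dawley rats (n = 4 per route), fasted overnight (12-14 h); 1 mg/kg orally in 0.25% CMC suspension, or an i.v. tail-vein bolus in DMSO-PEG400-ethanol-water (4:3:1:2). Retro-orbital blood was taken up to 24 h, and plasma was extracted with n-hexane (halofantrine IS). LC-MS/MS linear range 0.5-200 ng/mL. AUC0-24 was calculated by the linear trapezoidal rule, non-compartmental; mean ± S.D.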

[5] = Acute toxicity in Swiss albino mouse assessed as creatinine level at 300 mg/kg, po measured after 7 days (reference value: 0.97 +/- 0.07 mg/dL); type: organism-based; details: in vivo, 168 h, time 7 day
[6] = Acute toxicity in Swiss albino mouse assessed as relative ovary weight at 1000 mg/kg, po measured after 7 days (reference value: 0.07 +/- 0.02 %); type: organism-based; details: in vivo, 168 h, time 7 day
[7] = Acute toxicity in Swiss albino mouse assessed as RBC count at 50 mg/kg, po measured after 7 days (Rvb =6.0 +/- 0.28 million/mm3); type: organism-based; details: in vivo, 168 h, time 7 day
Calvarial osteoblast = assay: Induction of osteoblast differentiation in mouse calvarial osteoblast assessed as increase in BMP-2 mRNA expression at 1 pM incubated for 48 hrs by qPCR analysis; type: functional, cell-based
Summary of the method: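 Calvarial osteoblasts were treated at 1 pM for 24 and 48 h. Total RNA was extracted with TRIzol, and cDNA was made from 2 µg RNA. qPCR ran 40 cycles for BMP-2, RUNX-2, OCN and collagen type 1, with normalization to GAPDH. Mean ± SEM of three independent experiments.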

[8] = Acute toxicity in Swiss albino mouse assessed as absolute spleen weight at 1000 mg/kg, po measured after 7 days (reference value: 0.17 +/- 0.03 g); type: organism-based; details: in vivo, 168 h, time 7 day
[9] = Clearance in Sprague-Dawley rat at 1 mg/kg, iv measured upto 24 hrs by LC-MS/MS analysis; type: ADME, organism-based; details: in vivo
[10] = Acute toxicity in Swiss albino mouse assessed as WBC count per thousand/mm3 at 50 mg/kg, po measured after 7 days (reference value: 6.84 +/- 0.83 /mm3); type: organism-based; details: in vivo, 168 h, time 7 day
[11] = Acute toxicity in Swiss albino mouse assessed as relative lung weight at 1000 mg/kg, po measured after 7 days (reference value: 0.70 +/- 0.08 %); type: organism-based; details: in vivo, 168 h, time 7 day
[12] = Acute toxicity in Swiss albino mouse assessed as relative heart weight at 5 mg/kg, po measured after 7 days (reference value: 0.51 +/- 0.02 %); type: organism-based; details: in vivo, 168 h, time 7 day
[13] = Oral bioavailability in Sprague-Dawley rat at 1 mg/kg measured upto 24 hrs by LC-MS/MS analysis; type: ADME, organism-based; details: in vivo
Summary of the method: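 Oral (1 mg kg-1, 0.25% CMC) and i.v. (1 mg kg-1 bolus) groups of female SD rats, n = 4 each, sampled to 24 h and assayed by plasma LC-MS/MS. AUC0-∞ = AUC0-t + Clast/kel. %F = (AUC oral × dose i.v.)/(AUC i.v. × dose oral) × 100.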

[14] = Acute toxicity in Swiss albino mouse assessed as serum protein level at 5 mg/kg, po measured after 7 days (reference value: 0.66 +/- 0.01 mg/ml); type: organism-based; details: in vivo, 168 h, time 7 day
[15] = Acute toxicity in Swiss albino mouse assessed as absolute heart weight at 1000 mg/kg, po measured after 7 days (reference value: 0.12 g); type: organism-based; details: in vivo, 168 h, time 7 day
[16] = Acute toxicity in Swiss albino mouse assessed as relative uterus weight at 300 mg/kg, po measured after 7 days (reference value: 1.63 +/- 0.71 %); type: organism-based; details: in vivo, 168 h, time 7 day
[17] = Acute toxicity in Swiss albino mouse assessed as SGPT level at 5 mg/kg, po measured after 7 days (reference value: 14.04 +/- 1.45 U/L); type: organism-based; details: in vivo, 168 h, time 7 day
[18] = Acute toxicity in Swiss albino mouse assessed as creatinine level at 1000 mg/kg, po measured after 7 days (reference value: 0.97 +/- 0.07 mg/dL); type: organism-based; details: in vivo, 168 h, time 7 day
Mus musculus [19] = assay: In vivo osteogenic activity in ovariectomized BALB/c mouse assessed as increase in bone stiffness at 1 to 10 mg/kg, po via gavage administered for 1 month by TKC Muromachi bone strength testing method; type: functional, organism-based; details: dose 1-10 mg/kg, time 1.0 months
Summary of the method: (§1)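 Ovariectomized balb/c mice were gavaged with 1 or 10 mg kg-1 daily for one month. Bones were then tested on a bone strength tester for energy, stiffness and force to break. Mean ± SEM compared with the Ovx vehicle group.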

[20] = Acute toxicity in Swiss albino mouse assessed as body weight at 5 mg/kg, po observed on day 1 (reference value: 20.38 +/- 0.24 g); type: organism-based; details: in vivo, 24 h, time 1 day
[21] = Acute toxicity in Swiss albino mouse assessed as eosinophil count at 50 mg/kg, po measured after 7 days (reference value: 6.34 +/- 1.04 %); type: organism-based; details: in vivo, 168 h, time 7 day
[22] = Acute toxicity in Swiss albino mouse assessed as absolute uterus weight at 5 mg/kg, po measured after 7 days (reference value: 0.27+/- 0.07 g); type: organism-based; details: in vivo, 168 h, time 7 day
[23] = Acute toxicity in Swiss albino mouse assessed as absolute uterus weight at 300 mg/kg, po measured after 7 days (reference value: 0.27+/- 0.07 g); type: organism-based; details: in vivo, 168 h, time 7 day
[24] = Acute toxicity in Swiss albino mouse assessed as relative testes weight at 5 mg/kg, po measured after 7 days (reference value: 0.62 +/- 0.03 %); type: organism-based; details: in vivo, 168 h, time 7 day
Mus musculus [25] = assay: In vivo osteogenic activity in ovariectomized BALB/c mouse assessed as increase in force required to break bone at 1 to 10 mg/kg, po via gavage administered for 1 month by TKC Muromachi bone strength testing method; type: functional, organism-based; details: dose 1-10 mg/kg, time 1.0 months; summary of the method: as §1
[26] = Acute toxicity in Swiss albino mouse assessed as absolute heart weight at 50 mg/kg, po measured after 7 days (reference value: 0.12 g); type: organism-based; details: in vivo, 168 h, time 7 day
[27] = Acute toxicity in Swiss albino mouse assessed as absolute liver weight at 1000 mg/kg, po measured after 7 days (reference value: 1.11 +/- 0.04 g); type: organism-based; details: in vivo, 168 h, time 7 day
[28] = Acute toxicity in Swiss albino mouse assessed as absolute brain weight at 5 mg/kg, po measured after 7 days (reference value: 0.37 +/- 0.02 g); type: organism-based; details: in vivo, 168 h, time 7 day
[29] = Acute toxicity in Swiss albino mouse assessed as eosinophil count at 5 mg/kg, po measured after 7 days (reference value: 6.34 +/- 1.04 %); type: organism-based; details: in vivo, 168 h, time 7 day
[30] = Acute toxicity in Swiss albino mouse assessed as monocyte count at 300 mg/kg, po measured after 7 days (reference value: 12.58 +/- 2.86 %); type: organism-based; details: in vivo, 168 h, time 7 day

CCCCN(C)C(=O)CCCCOc1ccc([C@H]2c3ccc(OC)cc3OC(C)(C)[C@@H]2c2ccccc2)cc1
Activity [1]: 0.14 nM/mg | Activity [2]: 12.94 g/dL | Activity [3]: 15 µg/mg | AUC(0-t) [4]: 852 ng·h/mL | Activity [5]: 0.97 mg/dL | Activity [6]: 0.05% | Activity [7]: 8.16 million/mm3 | Activity (Calvarial osteoblast): Active | Activity [8]: 0.1 g | clearance [9]: 18.4 mL/min/kg | Activity [10]: 5.69 /mm3 | Activity [11]: 0.75% | Activity [12]: 0.48% | bioavailability [13]: 13.2% | Activity [14]: 0.74 mg/mL | Activity [15]: 0.12 g | Activity [16]: 1.23% | Activity [17]: 17.44 U/L | Activity [18]: 0.69 mg/dL | Activity (Mus musculus [19]): Active | Activity [20]: 20.65 g | Activity [21]: 6.99% | Activity [22]: 0.3 g | Activity [23]: 0.33 g | Activity [24]: 0.6% | Activity (Mus musculus [25]): Active | Activity [26]: 0.12 g | Activity [27]: 1.07 g | Activity [28]: 0.35 g | Activity [29]: 8.35% | Activity [30]: 8.99%
